ChEMBL document CHEMBL1157757, “Macrocyclic hexaoxazoles: Influence of aminoalkyl substituents on RNA and DNA G-quadruplex stabilization and cytotoxicity” (Bioorg Med Chem Lett, 2010)

Key:
[1] = Cytotoxicity against human RPMI8402 cells after 4 days by MTT assay; format: functional, cell-based; conditions: RPMI 8402, 96 h
Outline: (§1)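 Growth inhibition in RPMI 8402, KB3-1, MDR1-expressing KBV-1 and BCRP-expressing KBH5.0 cells; IC50 reported as mean of three experiments ± standard deviation.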

[2] = Cytotoxicity against multidrug-resistant human KBV1 cells expressing MDR1 after 4 days by MTT assay; format: functional, cell-based; conditions: KB-V1, 96 h; outline: as §1
[3] = Cytotoxicity against wild type human KB3-1 cells after 4 days by MTT assay; format: functional, cell-based; conditions: KB 3-1, 96 h; outline: as §1
[4] = Cytotoxicity against multidrug-resistant human KBH5.0 cells expressing BCRP after 4 days by MTT assay; format: functional, cell-based; conditions: KBH5.0 cell, 96 h; outline: as §1
[5] = Cytotoxicity against human RPMI8402 cells; format: functional, cell-based; conditions: RPMI 8402; outline: as §1
Nucleic Acid [6] = test: Binding affinity to r[AG4CG2-CUG2UCG2AGUG2C] sequence of quadruplex RNA assessed as change in transition temperature at 20 uM in presence of 150 mM K+ ions; format: nucleic-acid assay
Outline: (§2)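 Quadruplex UV melting of hTel DNA or AurA RNA at 5 µM in strand, ligand 20 µM, in 10 mM potassium phosphate pH 7.5 plus 132 mM KCl (150 mM total K+); Ttran from maxima or minima of first-derivative melting profiles; ΔTtran uncertainty 0.5 °C.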

Nucleic Acid [7] = test: Binding affinity to human G-quadruplex d[T2G3(T2AG3)3A] DNA assessed as change in transition temperature at 20 uM in presence of 150 mM K+ ions; format: nucleic-acid assay; outline: as §2

ΔTm (Nucleic Acid [6])	ΔTm (Nucleic Acid [7])	Compound	IC50 [1]	IC50 [2]	IC50 [3]	IC50 [4]	IC50 [5]
		CN(C)CC[C@@H]1NC(=O)c2coc(n2)-c2coc(n2)-c2coc(n2)[C@H](CCN(C)C)NC(=O)c2coc(n2)-c2coc(n2)-c2coc1n2	4300 nM	> 10000 nM	2800 nM	650 nM	
		CC(=O)NCCCC[C@@H]1NC(=O)c2coc(n2)-c2coc(n2)-c2coc(n2)[C@H](C(C)C)NC(=O)c2coc(n2)-c2coc(n2)-c2coc1n2	750 nM	> 10000 nM	710 nM	1900 nM	
		CN(C)CCC[C@@H]1NC(=O)c2coc(n2)-c2coc(n2)-c2coc(n2)[C@H](CCCN(C)C)NC(=O)c2coc(n2)-c2coc(n2)-c2coc1n2	> 10000 nM	> 10000 nM	4200 nM	3000 nM	
		CC(C)[C@@H]1NC(=O)c2coc(n2)-c2coc(n2)-c2coc(n2)[C@H](CCCCN)NC(=O)c2coc(n2)-c2coc(n2)-c2coc1n2	4800 nM	> 10000 nM	3400 nM	3000 nM	
		CC(C)[C@@H]1NC(=O)c2coc(n2)-c2coc(n2)-c2coc(n2)[C@H](CCNC(=O)OC(C)(C)C)NC(=O)c2coc(n2)-c2coc(n2)-c2coc1n2	310 nM	> 10000 nM	290 nM	250 nM	
		CC(=O)NCCC[C@@H]1NC(=O)c2coc(n2)-c2coc(n2)-c2coc(n2)[C@H](CCCNC(C)=O)NC(=O)c2coc(n2)-c2coc(n2)-c2coc1n2	> 10000 nM	> 10000 nM	> 10000 nM	> 10000 nM	
		CC(C)[C@@H]1NC(=O)c2coc(n2)-c2coc(n2)-c2coc(n2)C/C=C/c2coc(n2)-c2coc(n2)-c2coc1n2	30 nM	3500 nM	40 nM	40 nM	
		CC(=O)NCC[C@@H]1NC(=O)c2coc(n2)-c2coc(n2)-c2coc(n2)[C@H](CCNC(C)=O)NC(=O)c2coc(n2)-c2coc(n2)-c2coc1n2	> 10000 nM	> 10000 nM	> 10000 nM	> 10000 nM	
		CC(C)(C)OC(=O)NCC[C@@H]1NC(=O)c2coc(n2)-c2coc(n2)-c2coc(n2)[C@H](CCNC(=O)OC(C)(C)C)NC(=O)c2coc(n2)-c2coc(n2)-c2coc1n2	350 nM	> 10000 nM	250 nM	250 nM	
		CC(C)[C@@H]1NC(=O)c2coc(n2)-c2coc(n2)-c2coc(n2)[C@H](CCCNC(=O)OC(C)(C)C)NC(=O)c2coc(n2)-c2coc(n2)-c2coc1n2	290 nM	> 10000 nM	230 nM	150 nM	
19.5 °C	11.5 °C	CC(C)[C@@H]1NC(=O)c2coc(n2)-c2coc(n2)-c2coc(n2)[C@H](C(C)C)NC(=O)c2coc(n2)-c2coc(n2)-c2coc1n2 [HEXAOXAZOLE DIVALINE]	540 nM	7700 nM	350 nM	450 nM	540 nM
		NCCCC[C@@H]1NC(=O)c2coc(n2)-c2coc(n2)-c2coc(n2)[C@H](CCCCN)NC(=O)c2coc(n2)-c2coc(n2)-c2coc1n2		> 10000 nM	> 10000 nM	> 10000 nM	
		CC(C)(C)OC(=O)NCCC[C@@H]1NC(=O)c2coc(n2)-c2coc(n2)-c2coc(n2)[C@H](CCCNC(=O)OC(C)(C)C)NC(=O)c2coc(n2)-c2coc(n2)-c2coc1n2	1400 nM	> 10000 nM	450 nM	380 nM	
		CC(C)[C@@H]1NC(=O)c2coc(n2)-c2coc(n2)-c2coc(n2)[C@H](CCCN)NC(=O)c2coc(n2)-c2coc(n2)-c2coc1n2	2500 nM	> 10000 nM	800 nM	380 nM	
		CC(C)(C)OC(=O)NCCCC[C@@H]1NC(=O)c2coc(n2)-c2coc(n2)-c2coc(n2)[C@H](CCCCNC(=O)OC(C)(C)C)NC(=O)c2coc(n2)-c2coc(n2)-c2coc1n2	400 nM	> 10000 nM	250 nM	330 nM	
		CC(=O)NCCCC[C@@H]1NC(=O)c2coc(n2)-c2coc(n2)-c2coc(n2)[C@H](CCCCNC(C)=O)NC(=O)c2coc(n2)-c2coc(n2)-c2coc1n2	3300 nM	> 10000 nM	4000 nM	4500 nM	
		CN(C)CCCC[C@@H]1NC(=O)c2coc(n2)-c2coc(n2)-c2coc(n2)[C@H](CCCCN(C)C)NC(=O)c2coc(n2)-c2coc(n2)-c2coc1n2	> 10000 nM	> 10000 nM	4000 nM	3600 nM	
		CC(C)[C@@H]1NC(=O)c2coc(n2)-c2coc(n2)-c2coc(n2)[C@H](CCCCNC(=O)OC(C)(C)C)NC(=O)c2coc(n2)-c2coc(n2)-c2coc1n2	350 nM	> 10000 nM	300 nM	330 nM	
		CC(=O)NCCC[C@@H]1NC(=O)c2coc(n2)-c2coc(n2)-c2coc(n2)[C@H](C(C)C)NC(=O)c2coc(n2)-c2coc(n2)-c2coc1n2	2500 nM	> 10000 nM	3400 nM	3000 nM	
		NCC[C@@H]1NC(=O)c2coc(n2)-c2coc(n2)-c2coc(n2)[C@H](CCN)NC(=O)c2coc(n2)-c2coc(n2)-c2coc1n2	> 10000 nM	> 10000 nM	> 10000 nM	> 10000 nM	
		CC(=O)NCC[C@@H]1NC(=O)c2coc(n2)-c2coc(n2)-c2coc(n2)[C@H](C(C)C)NC(=O)c2coc(n2)-c2coc(n2)-c2coc1n2	950 nM	> 10000 nM	450 nM	900 nM	
		NCCC[C@@H]1NC(=O)c2coc(n2)-c2coc(n2)-c2coc(n2)[C@H](CCCN)NC(=O)c2coc(n2)-c2coc(n2)-c2coc1n2	> 10000 nM	> 10000 nM	6300 nM	3100 nM	
		CC(C)[C@@H]1NC(=O)c2coc(n2)-c2coc(n2)-c2coc(n2)[C@H](CCN)NC(=O)c2coc(n2)-c2coc(n2)-c2coc1n2	1200 nM	> 10000 nM	2200 nM	1200 nM	
	24 °C	CC(C)[C@@H]1NC(=O)c2coc(n2)-c2coc(n2)-c2coc(n2)[C@H](CCCN(C)C)NC(=O)c2coc(n2)-c2coc(n2)-c2coc1n2	230 nM	> 10000 nM	300 nM	70 nM	
